Bioassay records from PubChem BioAssay.
KSHV LANA nucl: inhibitors of KSHV LANA-nucleosome binding, primary screen, biochemical, fluorescence polarization, FITC-LANA1-23, chicken nucleosomes; FITC-LANA1-23 / chicken nucleosome fluorescence polarization; active compounds read low; 51,000 tested, 0.3% active; z-score (concentration not given with the values); AID 720717, 2013;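 active = both repeat wells score below -2 in polarization z-score versus plate sample wells, excluding overly bright wells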
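Material: Purified chicken nucleosomes with FITC-labelled LANA N-terminal peptide (1-23) | Reagent: 50 nM FITC-LANA1-23 probe | Medium: TEN-BT buffer, pH 7.5 | Times: 10–45 min incubation at room temperature | Detection: Fluorescence polarization | Replication: Duplicates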
Ab BasE inh: BasE siderophore enzyme inhibitors, primary screen, biochemical, Acinetobacter baumannii ATCC 17978, fluorescence polarization | AID 485350, 2010 | 84,000 tested, 0.1% active | purified BasE, fluorescence polarization binding displacement | inhibition, % (concentration not given with the values); in the data active = inhibition above about 25%, passing the limit was not always enough;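 note: 0% = negative plate control signal and 100% = positive plate control signal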
An asterisk follows results filed as active; · = no result shown; ! = not confirmed by another sample. Rows were chosen to be rich in hits. Some 0.3% of all compounds tested hit in one or more screens of this group.

SMILES | KSHV LANA nucl | Ab BasE inh
CCOC(=O)C1C2c3ccccc3C(c3ccccc32)C1C(=O)OCC (stereo not drawn) | · | -1
CCn1cc(C=C2C(=O)NC(=O)NC2=O)c2ccccc21 | -3.2* | 2
CN1CCc2c(C#N)c(Cl)nc(NCc3ccccc3)c2C1 | 0.063 | 2
CCN1CCN(c2ccc(N)cc2)CC1 | -2.9* | ·
N#CC(C#N)=Cc1cc(Br)cs1 | 0.041 | 0
c1ccc2oc(C3CCNCC3)nc2c1 | · | -2
CN1N=C2C3CCN(CC3)C2C1c1ccc(Cl)c(Cl)c1 (stereo not drawn) | -0.15 | ·
CCOc1ccccc1CN1CCN(C)CC1 | -0.34 | 1
Oc1ccc(N2CCNCC2)cc1 | · | 0
CC[C@@]1(O)C(=O)OCc2c1cc1n(c2=O)Cc2cc3ccccc3nc2-1 | 0.017 | -3
S=C=NCc1ccccc1 | -0.69 | -1
C1=C(c2cccnc2)Nc2ncnn2C1c1cccs1 (stereo not drawn) | -8.8* | 21
CCCN1CCC(NC(C)CCCC(C)(C)O)CC1 (stereo not drawn) | -0.81 | 0
N#CC(C#N)=Cc1ccc(-c2ccccc2)o1 | -4.7* | -26
O=C1NC(=O)C(=Cc2cn(Cc3ccccc3)c3ccccc23)C(=O)N1 | · | 3
CC[n+]1c(-c2ccccc2)c2cc(N)ccc2c2ccc(N)cc21 | -6* | 4
N#Cc1c(/N=C/c2ccc(O)cc2O)sc2c1C1CCN2CC1 | -3.9* | 17
COc1ccc2c(c1OC)C(=O)OC2C1c2cc3c(cc2CCN1C)OCO3 (stereo not drawn) | -0.68 | -2
C[C@@]12C[C@H](O)CCN1CCc1ccccc12 | -2.4* | 6
CCOC(=O)C1C(=O)NC23CCCCC2C1c1cc(OC)ccc1O3 (stereo not drawn) | 0.22 | -3
CC[C@@]1(O)C[C@H](O[C@H]2C[C@H](N(C)C)[C@H](O)[C@H](C)O2)c2c(cc3c(c2O)C(=O)c2c(O)cccc2C3=O)[C@H]1C(=O)OC | 2.2 | -2
CCN1C[C@]2(COC)CC[C@H](O)[C@@]34C5C[C@@H]6[C@@H](OC)C[C@@](O)(C5[C@H]6OC)[C@@](O)([C@@H](OC)C23)[C@@H]14 (stereo partly drawn) | 0.21 | -2
Cc1ccccc1C=C1C(=O)N(C)C(=S)N(C)C1=O | -1.4 | 3
CN1CCc2c(C#N)c(N)n(N)c(=S)c2C1 | -3.8* | 42
